Assay outcomes deposited in PubChem by The Scripps Research Institute Molecular Screening Center.
Fam108B inh: blocks mouse Fam108B hydrolase in RBBP9 counter-screen; recombinant Fam108B, FP-Rh probe fluorescence polarization; inhibition, % at 9.51 µM; 300,000 compounds, 0.33% hits; AID 1947;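 active = inhibition above the screen mean inhibition plus 3 SD, computed separately per campaign, cut at about 18% in these data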;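 also: inhibitors lower polarization as less probe binds the enzyme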
RBBP9 inhibitor: human RBBP9 hydrolase inhibition; O75884; recombinant RBBP9, FP-Rh probe fluorescence polarization; inhibition, % at 7.94 µM; 220,000 compounds, 0.2% hits; AID 1515;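 active = inhibition above the campaign mean of all tested compounds plus 3 SD, cut at about 14% in these data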;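 also: plate controls were DMSO wells with RBBP9 for no effect and wells lacking RBBP9 protein for full effect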
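System: RBBP9 protein / Buffer or medium: Tris/NaCl buffer pH 8.0 with 0.1% Pluronic / Probe or stimulus: Serine-hydrolase probe FP-Rh, 375 nM pre-mixing / Dosing: 7.94 µM single dose, 0.794% DMSO / Times: enzyme-compound preincubation 30 min, then probe labeling 45 min, 25 °C / Technique: fluorescence polarization (mP), excitation 525 nm, emission 598 nm / Replication: singlicate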
PAD4 FP inh: PAD4 (human) enzyme inhibition. recombinant PAD4, RCA probe fluorescence polarization. Q9UM07. inhibition, % at 6.36 µM. AID 485272. 330,000 compounds, 0.41% hits;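 active = percent inhibition above a cutoff equal to the mean of all tested compounds plus 3 SD, cut at about 15% in these data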;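 also: 0% = PAD4 with RCA probe and DMSO and 100% = probe without PAD4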
Target sequence (Q9UM07 whole entry, looked up): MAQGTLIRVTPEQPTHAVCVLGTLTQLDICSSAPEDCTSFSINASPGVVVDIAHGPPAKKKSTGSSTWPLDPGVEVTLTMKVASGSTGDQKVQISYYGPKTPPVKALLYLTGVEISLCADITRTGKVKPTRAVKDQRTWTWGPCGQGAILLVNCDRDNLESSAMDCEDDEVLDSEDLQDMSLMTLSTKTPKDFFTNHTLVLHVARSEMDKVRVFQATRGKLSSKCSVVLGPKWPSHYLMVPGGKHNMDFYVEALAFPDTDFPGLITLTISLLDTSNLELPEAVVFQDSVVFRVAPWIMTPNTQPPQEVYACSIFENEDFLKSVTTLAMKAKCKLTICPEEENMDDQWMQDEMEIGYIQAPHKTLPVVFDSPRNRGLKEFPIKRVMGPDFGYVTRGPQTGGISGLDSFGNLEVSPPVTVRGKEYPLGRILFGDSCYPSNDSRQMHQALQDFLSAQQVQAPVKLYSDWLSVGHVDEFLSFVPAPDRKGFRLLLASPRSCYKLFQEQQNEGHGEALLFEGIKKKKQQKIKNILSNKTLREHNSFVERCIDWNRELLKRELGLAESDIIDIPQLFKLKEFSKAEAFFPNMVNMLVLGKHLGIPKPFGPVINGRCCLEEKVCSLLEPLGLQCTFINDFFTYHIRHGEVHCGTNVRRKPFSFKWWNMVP
LYPLA1 counter: LYPLA1 (human) inhibition in PME1 counter-screen; O75608; recombinant LYPLA1, FP-Rh probe fluorescence polarization; inhibition, % at 5.9 µM; 320,000 compounds, 0.16% hits; AID 2174;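 active = inhibition above the mean of all tested compounds plus 3 SD, set per campaign, cut at about 14% in these data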;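 also: inhibitors block serine hydrolase probe labeling of LYPLA1 so polarization falls; 0% = enzyme with DMSO and 100% = wells lacking LYPLA1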
PME-1 inh: blocks human protein phosphatase methylesterase 1. Q9Y570. recombinant PME-1, FP-Rh probe fluorescence polarization. inhibition, % at 5.9 µM. 320,000 compounds, 0.53% hits. AID 2130;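 active = inhibition above the campaign mean of all compounds plus 3 SD, cut at about 26% in these data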;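 also: competitive labeling of PME-1 active site by serine hydrolase directed probe; 0% = PME-1 with DMSO and 100% = wells lacking PME-1 enzyme; inhibitors block probe labeling so polarization falls and inhibition rises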
LYPLA2 counter: LYPLA2 (human) inhibition in PME1 counter-screen; O95372; recombinant LYPLA2, FP-Rh probe fluorescence polarization; inhibition, % at 5.9 µM; 320,000 compounds, 0.38% hits;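 active = inhibition above the screen-wide mean plus 3 SD, limit set per campaign, cut at about 26% in these data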;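 also: 0% = LYPLA2 with DMSO and 100% = wells lacking LYPLA2 enzyme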
Fam108b inh conf: Fam108b (mouse) hydrolase inhibition, confirmation assay | 930 compounds, 44% hits | shares compounds with Fam108B inh | inhibition, % at 9.51 µM | recombinant Fam108b, FP-Rh probe fluorescence polarization;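 active = inhibition above a limit from the primary screen, the mean over all compounds plus 3 SD, cut at about 19% in these data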;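 also: 0% = median of active Fam108b wells and 100% = catalytically dead S170A mutant; inhibitors free the probe so polarization falls as inhibition rises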
Fam108b ABPP HTS: inhibits mouse Fam108b in gel-based ABPP | recombinant Fam108b, fluorophosphonate probe | inhibition, % at 20 µM | shares compounds with Fam108B inh | 260 compounds, 44% hits; in the data active = inhibition above about 40%
* = called active by the depositor; . = no result given. Rows were chosen to be rich in hits. Some 1.3% of all compounds tested hit in one or more screens of this group.

SMILES | Fam108B inh | RBBP9 inhibitor | PAD4 FP inh | LYPLA1 counter | PME-1 inh | LYPLA2 counter | Fam108b inh conf | others
Cc1ccc(NC2CCCN(C(=O)CCN3CCOCC3)C2)cc1C (configuration not stated) | 3 | . | -1 | 0 | -4 | 4 | .
N[C@H](CSCc1ccccc1)C(=O)Nc1ccc([N+](=O)[O-])cc1 | 29* | . | -2 | -11 | 26* | 0 | -5
COc1ccc(-c2csc(NC(=O)Nc3ccccc3)n2)cc1 | 45* | . | -1 | -8 | 48* | 10 | 18
O=C1N/C(=N/O)S/C1=C/c1cccc([N+](=O)[O-])c1 | 2 | -6 | -2 | -3 | 1 | -9 | .
O=[N+]([O-])c1ccc(S(=O)(=O)Nc2ccc(-c3csc(-c4ccccc4)n3)cc2)cc1 | 25* | -11 | -4 | -12 | 4 | -7 | -7
O=C(Nc1cc(Sc2nc3ccccc3s2)cc([N+](=O)[O-])c1)c1cccc(F)c1F | 19* | -3 | 3 | -16 | 11 | -25 | 25*
COc1cccc(NC(=O)C2CCC(CNS(=O)(=O)c3cccs3)CC2)c1 (configuration not stated) | 1 | -2 | -4 | -6 | -5 | 1 | .
O=C(N/N=C/c1ccccn1)c1cccs1 | 1 | -14 | 5 | 3 | -2 | 5 | .
O=C(Nc1ccc(F)cc1)Nc1ccc(N2CCCC2)c(S(=O)(=O)Nc2ccccc2Cl)c1 | 25* | -19 | -11 | -25 | 26 | -2 | 37* | Fam108b ABPP HTS=95*
CC(=O)c1cccc(NS(=O)(=O)c2ccc(N/C=C\C(=O)c3ccc(F)cc3)cc2)c1 | 22* | -1 | 3 | -23 | -15 | -28 | -6
O=[N+]([O-])c1cc(/C=N/Nc2nc3ccccc3[nH]2)c(O)cc1O | 19* | -4 | -4 | 2 | 17 | 19 | 17
CC(=O)Nc1ccc(NC(=O)C(C)OC(=O)C2CCN(S(=O)(=O)c3ccc4c(c3)OCCO4)CC2)cc1 (configuration not stated) | 0 | . | 2 | 1 | 4 | 2 | .
O=C(CNC(=O)c1ccc(Cl)c([N+](=O)[O-])c1)OC1CCCCC1=O (configuration not stated) | 1 | . | -1 | 5 | 1 | 0 | .
O=C(O)c1ccc(N/N=C/c2ccc(-c3cc(Cl)ccc3Cl)o2)cc1 | 22* | -5 | -7 | 3 | 13 | 7 | 4
O=C(O)c1cc(O)c2c(c1)[C@@H]([C@H]1c3cc(C(=O)O)cc(O)c3C(=O)c3c(O[C@@H]4O[C@H](CO)[C@@H](O)[C@H](O)[C@H]4O)cccc31)c1cccc(OC3O[C@H](CO)[C@@H](O)[C@H](O)[C@H]3O)c1C2=O (some centres not stated) | 99* | . | -47 | 28* | 74* | 90* | 116*
C=CCn1c(SCC(=O)NC(=O)Cc2ccccc2)nnc1-c1ccccc1F | . | . | -4 | . | . | . | .
O=C(c1ccccc1)N1CCC(c2nc3c(nnn3Cc3ccccc3Cl)c(=O)[nH]2)CC1 | 6 | -12 | 0 | -3 | 21 | 2 | .
COc1ccc(-c2[nH]c(-c3ccccc3)nc2SCC(=O)NCc2ccco2)cc1OC | 0 | -5 | 0 | -1 | 5 | -1 | .
Cc1ccc(NC(=O)c2ccc(Nc3c([N+](=O)[O-])cc([N+](=O)[O-])cc3[N+](=O)[O-])cc2)cc1 | 22* | -5 | -2 | -2 | 36* | 12 | 14
O=C(NCc1ccccc1)c1ccc2c(=O)[nH]c3c(C(=O)NCC4CCCO4)sc(=S)n3c2c1 (configuration not stated) | 34* | 4 | -8 | 7 | 11 | 4 | 20*
N=C1/C(=C/c2cccn2CCOc2ccccc2)C(=O)N=C2SC=C(c3ccccc3)N12 | 19* | -23 | -2 | -26 | -13 | -30 | 2
Cc1cccc2cc3c(N)c(C(=O)Nc4ccc(N5CCOCC5)cc4)sc3nc12 | 20* | 4 | -22 | -1 | 21 | 1 | 2
CSc1nc(NCCOCCO)c2sc3nc(-c4ccco4)c4c(c3c2n1)CCC4 | 29* | -5 | -8 | -12 | -5 | -11 | 5
Oc1ccc(C=NNc2ccnc3cc(Cl)ccc23)cc1O | . | . | . | . | . | . | . | Fam108b ABPP HTS=85*
Cc1ccc(NC(=O)c2cc3ccccc3oc2=N)cc1 | -1 | . | -4 | 1 | -9 | -2 | .
SMILES | Fam108B inh | RBBP9 inhibitor | PAD4 FP inh | LYPLA1 counter | PME-1 inh | LYPLA2 counter | Fam108b inh conf | others
CCCCc1ccc(C2C3=C(CC(C)(C)CC3=O)NC3=C2C(=O)c2ccccc23)cc1 (configuration not stated) | 18 | -7 | -5 | -12 | 22 | -6 | .
O=C(Oc1ccc(N(Cc2cccs2)C2=NS(=O)(=O)c3ccccc32)cc1)c1ccco1 | -3 | 2 | -1 | 0 | 0 | -4 | .
CCN(CC(=O)Nc1c(F)cccc1F)C(=O)Cn1[nH]c(=O)c2ccccc2c1=O | . | . | -3 | 1 | 2 | -1 | .
CCc1cc(C(=O)O)c(NC(=O)/C=C/c2ccc(OC)c(OC)c2)s1 | 32* | -7 | -4 | -3 | 10 | 6 | 4
Cc1ccc(C2C3=C(CC(C)(C)CC3=O)N=C3c4ccccc4C(=O)C32)cc1 (configuration not stated) | 23* | 2 | -1 | -7 | 11 | -1 | 15
COc1ccc(C)cc1NC(=O)CNc1ccc(C(C)=O)cc1 | 4 | -3 | -2 | -2 | -3 | 2 | .
CNNC(=S)Nc1cccc(C(F)(F)F)c1 | -1 | 1 | 0 | 1 | -1 | 2 | .
Cc1nnc(C)n1/N=C/C=C/c1ccccc1 | -4 | -4 | 3 | 1 | 0 | 4 | .
N#Cc1c(Cl)c(Cl)c2nnc(-c3ccc(Br)cc3)n2c1Cl | 19* | -4 | 3 | 2 | 17 | 5 | 10
O=C(CN1CCN(C(=O)c2cccc(S(=O)(=O)N3CCCC3)c2)CC1)Nc1ccccc1Cl | . | . | -1 | -2 | 11 | 4 | .
O=C(Nc1cc(S(=O)(=O)N2CCOCC2)ccc1N1CCCC1)c1cnccn1 | 18* | -5 | 0 | 1 | 6 | 0 | 23*
CN=c1scc(-c2ccccc2F)n1/N=C/c1ccc[nH]1 | 6 | 0 | -22 | -2 | 1 | -8 | .
COc1cccc(-n2c(SCc3cc(=O)oc4cc(O)c(O)cc34)nc3ccccc3c2=O)c1 | 26* | -18 | 5 | -13 | 20 | -9 | 46* | Fam108b ABPP HTS=85*
CCCOc1ccc(C(=O)Nc2ccc(S(=O)(=O)N3C[C@@H]4C[C@@H](C3)c3cccc(=O)n3C4)cc2)cc1 | . | . | -3 | -5 | -10 | -2 | .
O=C(Nc1ccc(F)cc1)Nc1csc2ccccc12 | 2 | -1 | -3 | -21 | 8 | -6 | .
